According to ChEMBL document CHEMBL1681697, “Simple phosphonic inhibitors of human neutrophil elastase” (Bioorg Med Chem Lett, 2011):
In brackets after ≈: the same amount, converted by molar mass.

What was measured:
[1] = tested on: MCF7; test: Antiproliferative activity against human MCF7 cells after 72 hrs; format: functional, cell-based; conditions: MCF7, 72 h
[2] = Ratio of dissociation of enzyme-inhibitor-substrate complex to Ki for chymotrypsin
[3] = molecular target: Chymotrypsin-like elastase family member 1 (Sus scrofa) (UniProt P00772); test: Inhibition of porcine pancreatic elastase at 5 uM after 15 mins
Outline: (§1)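 Single-point screen: each enzyme incubated with inhibitor at 37 °C, then residual activity measured. Inhibition below 5% was scored as no inhibition.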

[4] = tested on: A549; test: Antiproliferative activity against human A549 cells assessed as growth inhibition at 100 ug/ml after 72 hrs; format: functional; conditions: A549, 72 h
[5] = tested on: LoVo; test: Antiproliferative activity against human multidrug-resistant LoVo cells assessed as growth inhibition at 100 ug/ml after 72 hrs; format: functional
[6] = tested on: LoVo; test: Antiproliferative activity against human LoVo cells after 72 hrs; format: functional, cell-based
[7] = Inhibition of trypsin at 5 uM after 15 mins; outline: as §1
[8] = molecular target: T1, Neutrophil elastase (Homo sapiens) (UniProt P08246); test: Inhibition of human neutrophil elastase at 5 uM after 15 mins; outline: as §1
T1 sequence (whole entry): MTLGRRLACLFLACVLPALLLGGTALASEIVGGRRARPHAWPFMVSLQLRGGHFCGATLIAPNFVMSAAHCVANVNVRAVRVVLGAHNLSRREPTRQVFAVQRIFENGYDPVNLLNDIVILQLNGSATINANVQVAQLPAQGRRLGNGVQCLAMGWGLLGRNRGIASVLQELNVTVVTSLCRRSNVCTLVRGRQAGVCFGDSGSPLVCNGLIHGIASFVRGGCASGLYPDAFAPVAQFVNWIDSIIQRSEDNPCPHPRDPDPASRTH

[9] = tested on: MCF7; test: Antiproliferative activity against human MCF7 cells assessed as growth inhibition at 100 ug/ml after 72 hrs; format: functional; conditions: MCF7, 72 h
[10] = tested on: LoVo; test: Antiproliferative activity against human LoVo cells assessed as growth inhibition at 100 ug/ml after 72 hrs; format: functional

Sequence of Chymotrypsin-like elastase family member 1 (Sus scrofa) (P00772 whole entry): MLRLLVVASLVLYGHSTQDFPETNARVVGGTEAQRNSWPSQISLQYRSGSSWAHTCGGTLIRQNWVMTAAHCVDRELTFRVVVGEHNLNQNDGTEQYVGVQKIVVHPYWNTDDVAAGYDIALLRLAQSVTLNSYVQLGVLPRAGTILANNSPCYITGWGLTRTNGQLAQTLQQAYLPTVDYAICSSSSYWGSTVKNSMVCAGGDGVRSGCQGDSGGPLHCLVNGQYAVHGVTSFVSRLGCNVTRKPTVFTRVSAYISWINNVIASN

COC(=O)c1ccc(OP(=O)(Oc2ccc(C(=O)OC)cc2)[C@H](NC(=O)OCc2ccccc2)C(C)C)cc1
IC50 [1]: 47 µg/mL (≈ 84.6 µM)
Ratio [2]: < 50 M⁻¹ s⁻¹
inhibition [3]: < 5%
inhibition at 100 µg/mL [4]: 46%
inhibition at 100 µg/mL [5]: 54%
IC50 [6]: 32 µg/mL (≈ 57.6 µM)

CSc1ccc(OP(=O)(Oc2ccc(SC)cc2)[C@H](NC(=O)OCc2ccccc2)C(C)C)cc1
inhibition [3]: < 5%

CCc1ccc(OP(=O)(Oc2ccc(CC)cc2)[C@@H](C)NC(=O)OCc2ccccc2)cc1
inhibition [3]: < 5%
inhibition [7]: < 5%

CCC(NC(=O)OCc1ccccc1)P(=O)(Oc1ccc(C(C)C)cc1)Oc1ccc(C(C)C)cc1 (centres undefined)
inhibition [7]: < 5%

CCCC[C@@H](NC(=O)OCc1ccccc1)P(=O)(Oc1ccc(C(=O)OC)cc1)Oc1ccc(C(=O)OC)cc1
Ratio [2]: < 50 M⁻¹ s⁻¹

CC(C)[C@@H](NC(=O)OCc1ccccc1)P(=O)(Oc1ccc(C(C)(C)CC(C)(C)C)cc1)Oc1ccc(C(C)(C)CC(C)(C)C)cc1
inhibition [3]: < 5%
inhibition [8]: < 5%
inhibition [7]: < 5%

CCc1ccc(OP(=O)(Oc2ccc(CC)cc2)[C@H](NC(=O)OCc2ccccc2)C(C)C)cc1
inhibition [7]: < 5%

CC(C)[C@@H](NC(=O)OCc1ccccc1)P(=O)(Oc1ccc(C(C)(C)C)cc1)Oc1ccc(C(C)(C)C)cc1
inhibition [3]: < 5%
inhibition [7]: < 5%

CC(C)(C)C(=O)Oc1ccc(S(=O)(=O)Nc2ccccc2C(=O)NCC(=O)O)cc1 [SIVELESTAT]
inhibition at 100 µg/mL [9]: 61%
inhibition at 100 µg/mL [5]: 15%
inhibition at 100 µg/mL [10]: 20%

CCC[C@@H](NC(=O)OCc1ccccc1)P(=O)(Oc1ccc(OC)cc1)Oc1ccc(OC)cc1
inhibition [3]: < 5%
inhibition [8]: < 5%

CC(C)[C@@H](NC(=O)OCc1ccccc1)P(=O)(Oc1ccccc1)Oc1ccccc1
inhibition [3]: < 5%
inhibition [8]: < 5%
inhibition [7]: < 5%

CCC[C@@H](NC(=O)OCc1ccccc1)P(=O)(Oc1cc(C)c(C)c(C)c1)Oc1cc(C)c(C)c(C)c1
inhibition [3]: < 5%
inhibition [8]: < 5%
inhibition [7]: < 5%

CC(C)[C@@H](NC(=O)OCc1ccccc1)P(=O)(Oc1ccc(S(C)(=O)=O)cc1)Oc1ccc(S(C)(=O)=O)cc1
inhibition at 100 µg/mL [9]: 19%
Ratio [2]: 707 M⁻¹ s⁻¹
inhibition at 100 µg/mL [4]: 5%
inhibition at 100 µg/mL [10]: 15%

COc1ccc(OP(=O)(Oc2ccc(OC)cc2)[C@H](NC(=O)OCc2ccccc2)C(C)C)cc1
inhibition [7]: < 5%

CCCC[C@@H](NC(=O)OCc1ccccc1)P(=O)(Oc1ccc(SC)cc1)Oc1ccc(SC)cc1
inhibition [3]: < 5%
inhibition [8]: < 5%

COc1ccc(OP(=O)(Oc2ccc(OC)cc2)[C@@H](CC(C)C)NC(=O)OCc2ccccc2)cc1
inhibition [8]: < 5%

CC(C)C[C@@H](NC(=O)OCc1ccccc1)P(=O)(Oc1ccc(Cl)cc1)Oc1ccc(Cl)cc1
inhibition [3]: < 5%

CCC[C@@H](NC(=O)OCc1ccccc1)P(=O)(Oc1cc(C)cc(C)c1C)Oc1cc(C)cc(C)c1C
inhibition [3]: < 5%
inhibition [8]: < 5%

C[C@@H](NC(=O)OCc1ccccc1)P(=O)(Oc1ccccc1)Oc1ccccc1
inhibition [3]: < 5%
inhibition [7]: < 5%

CCC[C@@H](NC(=O)OCc1ccccc1)P(=O)(Oc1cccc(C)c1C)Oc1cccc(C)c1C
inhibition [3]: < 5%
inhibition [8]: < 5%

Cc1ccc(C)c(OP(=O)(Oc2cc(C)ccc2C)[C@H](NC(=O)OCc2ccccc2)C(C)C)c1
inhibition [3]: < 5%
inhibition [8]: < 5%
inhibition [7]: < 5%

CCC(NC(=O)OCc1ccccc1)P(=O)(Oc1ccc(Cl)cc1)Oc1ccc(Cl)cc1 (centres undefined)
Ratio [2]: < 50 M⁻¹ s⁻¹

CCc1ccc(OP(=O)(Oc2ccc(CC)cc2)C(CC)NC(=O)OCc2ccccc2)cc1 (centres undefined)
inhibition [3]: < 5%

CCC(NC(=O)OCc1ccccc1)P(=O)(Oc1ccc(C(=O)OC)cc1)Oc1ccc(C(=O)OC)cc1 (centres undefined)
inhibition at 100 µg/mL [9]: 49%
Ratio [2]: 1070 M⁻¹ s⁻¹
inhibition at 100 µg/mL [4]: 31%
inhibition at 100 µg/mL [5]: 38%
IC50 [6]: 73 µg/mL (≈ 135 µM)

CCC(NC(=O)OCc1ccccc1)P(=O)(Oc1ccc(C)c(C)c1)Oc1ccc(C)c(C)c1 (centres undefined)
inhibition [3]: < 5%
inhibition [8]: < 5%

CCC(NC(=O)OCc1ccccc1)P(=O)(Oc1ccccc1)Oc1ccccc1 (centres undefined)
inhibition [3]: < 5%

COC(=O)c1ccc(OP(=O)(Oc2ccc(C(=O)OC)cc2)[C@@H](CC(C)C)NC(=O)OCc2ccccc2)cc1
inhibition at 100 µg/mL [9]: 8%
Ratio [2]: < 50 M⁻¹ s⁻¹
inhibition at 100 µg/mL [4]: 3%
inhibition at 100 µg/mL [5]: 6%
inhibition at 100 µg/mL [10]: 22%

CCC[C@@H](NC(=O)OCc1ccccc1)P(=O)(Oc1ccc(C(=O)OC)cc1)Oc1ccc(C(=O)OC)cc1
IC50 [1]: 52 µg/mL (≈ 93.6 µM)
Ratio [2]: < 50 M⁻¹ s⁻¹
inhibition at 100 µg/mL [4]: 40%
inhibition at 100 µg/mL [5]: 47%
IC50 [6]: 47 µg/mL (≈ 84.6 µM)

CSc1ccc(OP(=O)(Oc2ccc(SC)cc2)[C@@H](CC(C)C)NC(=O)OCc2ccccc2)cc1
inhibition [3]: < 5%

CCCC[C@@H](NC(=O)OCc1ccccc1)P(=O)(Oc1ccccc1)Oc1ccccc1
inhibition [3]: < 5%
inhibition [7]: < 5%

CC(C)c1ccc(OP(=O)(Oc2ccc(C(C)C)cc2)[C@@H](C)NC(=O)OCc2ccccc2)cc1
inhibition [3]: < 5%
inhibition [7]: < 5%

CCCC[C@@H](NC(=O)OCc1ccccc1)P(=O)(Oc1ccc(C(C)(C)C)cc1)Oc1ccc(C(C)(C)C)cc1
inhibition [7]: < 5%

COC(=O)c1ccc(OP(=O)(Oc2ccc(C(=O)OC)cc2)[C@@H](C)NC(=O)OCc2ccccc2)cc1
IC50 [1]: 40 µg/mL (≈ 75.8 µM)
Ratio [2]: 1530 M⁻¹ s⁻¹
inhibition at 100 µg/mL [4]: 25%
inhibition at 100 µg/mL [5]: 46%
IC50 [6]: 47 µg/mL (≈ 89.1 µM)

CSc1ccc(OP(=O)(Oc2ccc(SC)cc2)[C@@H](C)NC(=O)OCc2ccccc2)cc1
inhibition [3]: < 5%
inhibition [7]: < 5%

C[C@@H](NC(=O)OCc1ccccc1)P(=O)(Oc1ccc(C(C)(C)C)cc1)Oc1ccc(C(C)(C)C)cc1
inhibition [7]: < 5%

Cc1ccccc1OP(=O)(Oc1ccccc1C)[C@@H](CC(C)C)NC(=O)OCc1ccccc1
inhibition [3]: < 5%

Cc1ccc(C)c(OP(=O)(Oc2cc(C)ccc2C)[C@@H](CC(C)C)NC(=O)OCc2ccccc2)c1
inhibition [8]: < 5%

CC(C)c1ccc(OP(=O)(Oc2ccc(C(C)C)cc2)[C@H](NC(=O)OCc2ccccc2)C(C)C)cc1
inhibition [3]: < 5%
inhibition [8]: < 5%
inhibition [7]: < 5%

CCC(NC(=O)OCc1ccccc1)P(=O)(Oc1ccc(C(C)(C)C)cc1)Oc1ccc(C(C)(C)C)cc1 (centres undefined)
inhibition [3]: < 5%
inhibition [8]: < 5%

CCC(NC(=O)OCc1ccccc1)P(=O)(Oc1ccc(C)cc1)Oc1ccc(C)cc1 (centres undefined)
inhibition [3]: < 5%
inhibition [8]: < 5%
